Data: ChEMBL document CHEMBL3877293, “Synthesis and Antineoplastic Evaluation of Novel Unsymmetrical 1,3,4-Oxadiazoles” (J Med Chem, 2016)

Assays:
[1] = Antiproliferative activity against human HeLa cells after 72 hrs by XTT assay; format: functional, cell-based
Summary of the method: (§1)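 Cells plated at 1500–2000 per well by doubling time, treated after 24 h with a concentration series in six triplicate wells, and incubated 72 h without a medium change. XTT reagent was then added for 4 h at 37 °C and absorbance read at 490 nm. IC50 is the concentration halving absorbance versus untreated cells. Experiments run in triplicate.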

[2] = Antiproliferative activity against human MCF7 cells after 72 hrs by XTT assay; format: functional, cell-based; details: MCF7, 72 h; summary of the method: as §1

| Structure (SMILES) | IC50 [1] | IC50 [2] |
| --- | --- | --- |
| Clc1ccc(-c2nnc(-c3c[nH]c4c3Cc3ccccc3-4)o2)cc1Cl | > 10 µM | > 10 µM |
| c1ccc(Cc2nnc(-c3c[nH]c4c3Cc3ccccc3-4)o2)cc1 | > 10 µM | > 10 µM |
| Cn1nc(-c2nnc(-c3ccccc3)o2)c2c1-c1ccccc1C2 | > 10 µM | > 10 µM |
| Cc1[nH]c2c(c1-c1nnc(-c3ccccc3)o1)Cc1cc(Cl)ccc1-2 | 4.5 µM | > 10 µM |
| Clc1ccc(-c2nnc(-c3c[nH]c4c3Cc3ccccc3-4)o2)cc1 | > 10 µM | > 10 µM |
| Cc1[nH]c2c(c1-c1nnc(-c3ccccc3)o1)Cc1cc(C3CC3)ccc1-2 | 1.58 µM | 2.31 µM |
| Cc1ccc2c(c1)Cc1c-2[nH]c(C)c1-c1nnc(-c2ccccc2)o1 | 5.3 µM | > 10 µM |
| Clc1cccc(-c2nnc(-c3c[nH]c4c3Cc3ccccc3-4)o2)c1 | > 10 µM | > 10 µM |
| c1ccc2c(c1)Cc1c(-c3nnc(C4CCCCC4)o3)c[nH]c1-2 | > 10 µM | > 10 µM |
| Clc1ccc(Cc2nnc(-c3c[nH]c4c3Cc3ccccc3-4)o2)cc1 | > 10 µM | > 10 µM |
| COc1ccc2c(c1)-c1[nH]c(C)c(-c3nnc(-c4ccccc4)o3)c1C2 | > 10 µM | > 10 µM |
| COc1cc(-c2nnc(-c3c[nH]c4c3Cc3ccccc3-4)o2)cc(OC)c1OC | > 10 µM | > 10 µM |
| Cc1ccc(Cc2nnc(-c3c[nH]c4c3Cc3ccccc3-4)o2)cc1 | > 10 µM | 4.25 µM |
| CC(C)(C)c1ccc(-c2nnc(-c3c[nH]c4c3Cc3ccccc3-4)o2)cc1 | 3.4 µM | 9.5 µM |
| c1ccc(-c2nnc(-c3nn(-c4ccccc4)c4c3Cc3ccccc3-4)o2)cc1 | > 10 µM | 7.59 µM |
| Cc1[nH]c2c(c1-c1nnc(-c3ccccc3)o1)Cc1cc(Br)ccc1-2 | 0.51 µM | 4.26 µM |
